Assays:
Assay type in all cases: functional
Rattus norvegicus [1] = experiment: Antihyperlipidemic activity in diet-induced hyperlipidemic rat model assessed as serum total cholesterol level at 40 mg/kg, po administered once daily in morning through gastric intubation for 14 days measured after 4 hrs of last dose
How it was run: (§1)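 Male Charles Foster albino rats (200–250 g) fed a hyperlipidemic diet. Compound suspended in 5% EtOH/saline, given by gastric intubation each morning for 14 days; controls got vehicle. Killed 4 h after the last dose, serum taken by cardiac puncture. TC by Abell method, TG by Gottfried–Rosenberg, HDL-C by kit. LDL-C and VLDL-C by Friedewald calculation. Atherogenic index = (TC−HDL-C)/HDL-C. Mean ± SEM, n=6, t-test.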

Rattus norvegicus [2] = experiment: Antihyperlipidemic activity in diet-induced hyperlipidemic rat model assessed as serum triglyceride level at 40 mg/kg, po administered once daily in morning through gastric intubation for 14 days measured after 4 hrs of last dose; how it was run: as §1
Rattus norvegicus [3] = experiment: Antihyperlipidemic activity in diet-induced hyperlipidemic rat model assessed as serum HDLC level at 40 mg/kg, po administered once daily in morning through gastric intubation for 14 days measured after 4 hrs of last dose; how it was run: as §1
Rattus norvegicus [4] = experiment: Antihyperlipidemic activity in diet-induced hyperlipidemic rat model assessed as serum LDLC level at 40 mg/kg, po administered once daily in morning through gastric intubation for 14 days measured after 4 hrs of last dose; how it was run: as §1
Rattus norvegicus [5] = experiment: Antihyperlipidemic activity in diet-induced hyperlipidemic rat model assessed as serum VLDLC level at 40 mg/kg, po administered once daily in morning through gastric intubation for 14 days measured after 4 hrs of last dose; how it was run: as §1
Rattus norvegicus [6] = experiment: Antihyperlipidemic activity in diet-induced hyperlipidemic rat model assessed as ratio of HDLC to serum total cholesterol level at 40 mg/kg, po administered once daily in morning through gastric intubation for 14 days measured after 4 hrs of last dose
Rattus norvegicus [7] = experiment: Antihyperlipidemic activity in diet-induced hyperlipidemic rat model assessed as atherogenic index at 40 mg/kg, po administered once daily in morning through gastric intubation for 14 days measured after 4 hrs of last dose; how it was run: as §1
Rattus norvegicus [8] = experiment: Antihyperlipidemic activity in Triton-induced hyperlipidemic rat model assessed as serum total cholesterol level at 75 mg/kg, po administered for 2 days through gastric intubation immediately and 20 hrs after triton challenge measured after 4 hrs of last dose
How it was run: (§2)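 Male Charles Foster albino rats (200–250 g), fasted 24 h, given Triton 400 mg/kg ip in saline. Compound given orally by gastric intubation right after Triton and again 20 h later. Killed by decapitation 4 h after the second dose. Serum separated and stored at −20°. Total cholesterol by Abell method, triglycerides by Gottfried–Rosenberg, total lipid by Frings–Dunn. Mean ± SEM, n=6, Student's t-test versus control.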

Rattus norvegicus [9] = experiment: Antihyperlipidemic activity in Triton-induced hyperlipidemic rat model assessed as serum triglyceride level at 75 mg/kg, po administered for 2 days through gastric intubation immediately and 20 hrs after triton challenge measured after 4 hrs of last dose; how it was run: as §2
Rattus norvegicus [10] = experiment: Antihyperlipidemic activity in Triton-induced hyperlipidemic rat model assessed as serum total lipid level at 75 mg/kg, po administered for 2 days through gastric intubation immediately and 20 hrs after triton challenge measured after 4 hrs of last dose; how it was run: as §2

Row | SMILES | Activity (Rattus norvegicus [1]) [mg/dL] | Activity (Rattus norvegicus [2]) [mg/dL] | Activity (Rattus norvegicus [3]) [mg/dL] | Activity (Rattus norvegicus [4]) [mg/dL] | Activity (Rattus norvegicus [5]) [mg/dL] | Ratio (Rattus norvegicus [6]) | AI (Rattus norvegicus [7]) | Activity (Rattus norvegicus [8]) [mg%] | Activity (Rattus norvegicus [9]) [mg%] | Activity (Rattus norvegicus [10]) [mg%]
1 | COc1cc(O)cc2c1C(=O)C(O)(Cc1ccc(O)cc1)O2 (stereo unspecified) [CARPUSIN] | 350.6 | 190 | 32 | 292.8 | 41.1 | 0.09 | – | – | – | –
2 | O=C1C[C@@H](c2ccc(O)cc2)Oc2cc(O)ccc21 [LIQUIRTIGENIN] | 323.2 | 198.1 | 38.01 | 245.7 | 39.6 | 0.11 | 7.5 | 406.7 | 572.9 | 837.3

— ChEMBL document CHEMBL1148174, “Antihyperlipidemic effect of flavonoids from Pterocarpus marsupium” (1993)
